# CHO parental Ca: counter-screen: ATP calcium response change in parental CHO cells; parental CHO-K1, ATP-induced calcium, Fluo-8 fluorescence; inhibition, % at 5.6 µM; actives 0.63% (n = 330,000); AID 463079;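 active means inhibition above that plate's mean sample inhibition plus 3 SD, cut at about 26% in these data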
#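 Assay system – parental CHO cells · Reagent – ATP stimulus · Detection – intracellular calcium via Fluo-8 no-wash fluorescent dye · Evaluation – percent inhibition of ATP-evoked calcium rise, normalized to controls · Controls – ATP wells versus no-ATP DMSO wells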
# OX1R antag-1: antagonists of human orexin 1 receptor; O43613; CHO/OX1R cells, Fluo-8 calcium fluorescence, orexin A; inhibition, % at 5 µM; actives 0.43% (n = 330,000); AID 434989;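 active means inhibition above its plate's threshold, mean inhibition of all tested compounds on the plate plus 3 SD, cut at about 37% in these data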
# OXTR potentiate: potentiates the human oxytocin receptor response. P30559. CHO-OTR cells, Fluo-8 calcium fluorescence, potentiator mode; 0% = oxytocin EC15, 100% = EC100. activation, % at 3 µM. actives 0.061% (n = 320,000). AID 2445;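 active means activation above that plate's cutoff, the mean activation of tested compounds plus 3 SD, cut at about 6.6% in these data, passing the limit was not always enough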
# Target sequence (P30559 whole entry, looked up): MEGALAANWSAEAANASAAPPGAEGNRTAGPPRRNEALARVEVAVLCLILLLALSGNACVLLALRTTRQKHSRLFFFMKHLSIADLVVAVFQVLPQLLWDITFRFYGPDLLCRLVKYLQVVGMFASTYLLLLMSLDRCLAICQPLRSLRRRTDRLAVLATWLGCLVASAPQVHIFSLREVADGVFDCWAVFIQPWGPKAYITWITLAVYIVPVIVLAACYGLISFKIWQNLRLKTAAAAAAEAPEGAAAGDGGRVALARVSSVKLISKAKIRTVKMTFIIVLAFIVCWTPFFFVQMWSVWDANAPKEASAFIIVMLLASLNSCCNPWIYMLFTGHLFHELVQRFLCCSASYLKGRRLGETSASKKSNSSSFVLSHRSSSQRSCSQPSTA
#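 Assay system: CHO cell line stably expressing human OTR. Reagent: EC15 oxytocin agonist. Dosing: single dose, 3.0 µM nominal final compound concentration. Timing: compound 6 min at room temperature before oxytocin, 100 s read. Signal: kinetic Fluo-8 calcium fluorescence. Controls: oxytocin EC15 low and EC100 high.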
# OXTR ag: activates the human oxytocin receptor; CHO-OTR cells, Fluo-8 calcium fluorescence; normalized: DMSO 0%, oxytocin 100%; activation, % at 3 µM; actives 0.32% (n = 320,000); AID 2435;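 active means activation above the mean of all tested compounds plus 3 SD, cutoff set per screening run, cut at about 20% in these data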;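 further: peak over basal fluorescence ratio from a 100 s FLIPR kinetic read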
# OX1R antag-2: OX1R (human) antagonism; OX1R-expressing cells, FRET antagonist read-out; inhibition, % at 6.6 µM; actives 1.8% (n = 330,000); AID 485270; in the data active means inhibition mostly above about 38%, no sharp cut-off; inactive means mostly below about 40%
# V1aR counter: activates human V1a receptor in oxytocin agonist counter-screen; CHO-V1R cells, Fluo-8 calcium fluorescence, agonist mode; 0% DMSO, 100% 3 nM vasopressin; activation, % at 3 µM; actives 0.25% (n = 320,000);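 active means activation above the mean activation of all tested compounds plus 3 SD, per screening run, cut at about 20% in these data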;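 further: signal is peak over basal fluorescence ratio across a 100 second FLIPR read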
# OX1R Fluo8 conf: OX1R (human) antagonism, confirmed. shares compounds with OX1R antag-1. CHO/OX1R cells, orexin A calcium Fluo-8 fluorescence. inhibition, % at 5 µM. AID 492963. actives 38% (n = 1,100); in the data active means inhibition above about 29%
# CHO Ca triplic: counter-screen for OX1R antagonists: effect in parental CHO cells; actives 9.3% (n = 1,100); shares compounds with OX1R antag-1; AID 492965; inhibition, % at 5.6 µM; parental CHO-K1, ATP-induced calcium, Fluo-8 fluorescence;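 active means inhibition above a per-plate limit, the mean inhibition of that plate's test compounds plus 3 SD, cut at about 25% in these data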
# OX1R HTRF conf: confirmation of human orexin 1 receptor antagonists, HTRF format; shares compounds with OX1R antag-2; OX1R-expressing cells, HTRF antagonist assay; inhibition, % at 6.6 µM; actives 49% (n = 1,800); AID 492964; in the data active means inhibition above about 55%;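 further: CHO cells expressing OX1R stimulated with orexin A at about EC80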
# CHO-K1 HTRF: counter-screen for OX1R antagonists: effect in parental CHO-K1 cells; HTRF counterscreen; actives 48% (n = 1,800); shares compounds with OX1R antag-2; AID 493232; inhibition, % at 6.6 µM; in the data active means inhibition above about 17%
# Hits are given with their value; . = inactive; / = not tested or not shown. Hits are enriched below; roughly 2.6% of the tested compounds scored in any of these assays.
SMILES,CHO parental Ca,OX1R antag-1,OXTR potentiate,OXTR ag,OX1R antag-2,V1aR counter,OX1R Fluo8 conf,CHO Ca triplic,OX1R HTRF conf,CHO-K1 HTRF
COc1ccc(NC(=O)COC(=O)c2c3c(nc4ccccc24)CCCC3)cc1,.,.,.,.,.,.,/,/,/,/
CCN(CC(=O)Nc1cccc(S(=O)(=O)N(C)c2ccccc2)c1)Cc1ccccc1,.,77,.,.,28,.,.,.,.,.
COc1ncccc1C(=O)N1CCCC(N2CCN(c3cccc(Cl)c3)CC2)C1 (stereo not given),.,.,.,.,.,.,/,/,/,/
C[C@H](CO)N1C[C@H](C)[C@@H](CN(C)C(=O)Nc2ccc(C(F)(F)F)cc2)Oc2c(NS(=O)(=O)c3cn(C)cn3)cccc2C1=O,.,.,.,.,.,.,/,/,/,/
Cc1ccc(NC(=O)c2ccccc2)cc1,.,.,.,.,.,.,/,/,/,/
O=c1oc(CCCO)cc2ccc(C#Cc3ccsc3)cc12,.,55,.,.,42,.,.,.,.,.
Cc1cc(-c2ccc(N3CCOCC3)cc2)nc2ccccc12,.,.,.,.,91,.,54,.,93,.
O=c1c2ccccc2oc2c1ccc1ccccc12,.,55,/,/,90,/,.,.,68,.
O=C(NCc1ccccc1)C1CCCN(S(=O)(=O)c2cccc3nsnc23)C1 (stereo not given),.,.,.,.,.,.,/,/,/,/
CN(C)/C=N/c1cc(=O)[nH]c(=O)n1CC1CC1,.,.,.,.,.,.,/,/,/,/
Cc1ccc(NC(=O)c2cccc(S(=O)(=O)N3CCc4ccccc4C3)c2)nc1,.,.,.,.,39,.,.,.,.,.
O=C(NC(Nc1ncc(S(=O)(=O)c2ccc([N+](=O)[O-])cc2)s1)(C(F)(F)F)C(F)(F)F)c1ccc(Cl)cc1,.,.,.,.,120,.,30,65,58,36
Cn1c(SCc2ccc(F)cc2Cl)nc2ccccc2c1=O,.,.,.,.,.,.,.,.,/,/
COc1ccc(CCNC(=O)COc2ccc(-c3ccccc3)cc2)cc1OC,.,.,.,.,75,.,38,39,82,.
CCOc1ccccc1C(=O)NCCNC(=O)c1ccccc1OCC,.,65,.,.,80,.,77,.,.,.
COc1ccccc1C(=O)Nc1ccc2nc3n(c(=O)c2c1)CCCC3,.,.,.,.,95,.,31,.,97,.
COc1ccccc1N(C)S(=O)(=O)c1ccc(Cl)c(C(=O)OCc2c(C)noc2C)c1,.,.,.,.,54,.,.,.,.,.
C=CCn1c(-c2csc(-c3ccc(Cl)cc3)n2)n[nH]c1=S,.,.,.,.,.,.,/,/,/,/
COc1cc(OC)c(NC(=O)c2ccccc2F)cc1Cl,.,.,.,.,89,.,35,.,82,.
Cc1c(C(=O)OCC(=O)NCCN2C(=O)CSC2=O)oc2c1ccc1ccccc12,.,.,.,.,77,.,33,.,88,.
Cc1nnc(SCc2nnc(-c3cccs3)o2)n1Cc1ccccc1,.,.,.,.,.,.,/,/,/,/
CCOC(=O)C1CCN(c2cc3c(cc2NC(=O)c2ccccc2OCC)n(C)c(=O)n3C)CC1,.,.,.,.,35,.,.,.,.,.
O=[N+]([O-])c1ccc(O)c(/C=N/Nc2ccccc2Cl)c1,.,.,.,.,81,.,37,.,84,.
Cc1cccc(NS(=O)(=O)c2cc3c4c(c2)C(C)C(=O)N4CCC3)c1 (stereo not given),.,.,.,.,.,.,.,.,/,/
Cc1cccc2cc(C#N)c(NCCNS(=O)(=O)c3ccc4c(c3)OCCO4)nc12,.,.,.,.,73,.,32,.,64,.
SMILES,CHO parental Ca,OX1R antag-1,OXTR potentiate,OXTR ag,OX1R antag-2,V1aR counter,OX1R Fluo8 conf,CHO Ca triplic,OX1R HTRF conf,CHO-K1 HTRF
O=[N+]([O-])c1cccc(-c2nc(-c3ccccc3)c(-c3cccs3)[nH]2)c1,.,.,.,.,.,.,/,/,/,/
O=C(CCNC(=O)c1ccc([N+](=O)[O-])cc1)NCCc1ccccc1,.,.,.,.,.,.,/,/,/,/
CCc1ccc(NC(=O)C2CCCN(S(=O)(=O)c3ccc4c(c3)CC(C)N4C(C)=O)C2)cc1 (stereo not given),.,.,.,.,.,.,/,/,/,/
COc1cc(NC(=O)CSCc2cnn(-c3ccccc3)c2-n2cccc2)cc(OC)c1,.,50,.,.,78,.,.,.,89,.
CS(=O)(=O)c1ccc(C(=O)Nc2cccc(-c3nc4ccccc4[nH]3)c2)cc1,.,.,.,.,72,.,.,.,63,.
CCOC(=O)CN1C(=O)/C(=C/c2cccc(Br)c2)Oc2ccccc21,.,.,.,.,.,.,/,/,/,/
COC(=O)c1c(-c2cccnc2)csc1NC(=O)c1ccc2c(c1)OCO2,.,.,.,.,.,.,/,/,/,/
CN(Cc1c(C(=O)N/N=C/c2ccccc2)nnn1-c1nonc1N)c1ccccc1,.,58,.,.,72,.,36,.,83,.
CCCCOC(=O)c1ccc(NC(=O)c2ccccc2OC)cc1,.,.,.,.,.,.,/,/,/,/
COc1ccc(N=Cc2oc3ccc4ccccc4c3c2O)cc1,.,.,.,.,58,.,.,.,67,.
Cc1ccc(NC(=O)C2C3CCC(O3)C2C(=O)O)cc1Cl (stereo not given),.,.,.,.,.,.,/,/,/,/
Cn1c(O)c(N=NC(=O)CNC(=O)/C=C/c2ccccc2)c2ccccc21,.,.,.,.,.,.,/,/,/,/
Nc1ncnc2c1ncn2[C@@H]1O[C@H](CNCc2cccc(C#Cc3ccccc3)c2)[C@@H](O)[C@H]1O,.,.,/,/,.,/,/,/,/,/
COc1ccc(OCC(=O)NNc2c3ccccc3nc3ccccc23)cc1,.,41,.,.,102,.,.,.,.,.
C=CCNC(=S)NCc1ccccc1,.,.,.,.,.,.,/,/,/,/
O=C(NCCCn1ccnc1)C1CCN(S(=O)(=O)c2cc([N+](=O)[O-])ccc2Cl)CC1,.,.,.,.,.,.,/,/,/,/
Cn1c2ccccc2c2cc(/C=N/NC(=O)c3ccc(O)cc3O)ccc21,.,.,.,.,92,.,.,25,73,.
COc1cccc(NC(=O)[C@@H]2CCCN2S(=O)(=O)c2cccc3cccnc23)c1,.,47,.,.,84,.,50,.,84,.

# From PubChem
